Values joined by “and” are separate entries in the source; they are usually repeats but may differ in a detail not shown here. Identical values can stand only once. Like-named read-outs stand apart in the source and are kept apart here. Values belong to the molecule of their own block, whether it stands above or below them.
Tests used:
[1] = molecular target: transducin β (Trd) 325-340 (UniProt P62873); experiment: ITC, peptide titrated into centrin; conditions: reference: wild type C-HsCen1; sites T138
[2] = molecular target: CK2 (catalytic α and regulatory β subunits complex) (Homo sapiens, UniProt P67870+P68400); experiment: In vitro phosphorylation by CK2, HPLC quantification; type: biochemical; conditions: for reduction of phosphorylation by addition of Ca2+: CK2, 37 °C
CK2 (catalytic α and regulatory β subunits complex), sequence (P68400 whole entry): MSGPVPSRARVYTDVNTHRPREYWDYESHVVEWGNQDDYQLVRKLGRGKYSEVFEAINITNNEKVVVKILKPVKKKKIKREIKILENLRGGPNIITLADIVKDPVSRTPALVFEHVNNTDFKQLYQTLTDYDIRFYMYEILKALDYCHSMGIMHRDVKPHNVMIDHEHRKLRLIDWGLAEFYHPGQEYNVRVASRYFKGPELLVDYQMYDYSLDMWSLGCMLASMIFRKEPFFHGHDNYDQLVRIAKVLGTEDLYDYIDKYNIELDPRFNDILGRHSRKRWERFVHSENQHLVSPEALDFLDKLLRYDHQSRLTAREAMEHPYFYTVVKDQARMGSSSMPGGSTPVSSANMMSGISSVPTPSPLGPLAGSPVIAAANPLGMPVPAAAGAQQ
CK2 (catalytic α and regulatory β subunits complex), sequence (P67870 whole entry partner): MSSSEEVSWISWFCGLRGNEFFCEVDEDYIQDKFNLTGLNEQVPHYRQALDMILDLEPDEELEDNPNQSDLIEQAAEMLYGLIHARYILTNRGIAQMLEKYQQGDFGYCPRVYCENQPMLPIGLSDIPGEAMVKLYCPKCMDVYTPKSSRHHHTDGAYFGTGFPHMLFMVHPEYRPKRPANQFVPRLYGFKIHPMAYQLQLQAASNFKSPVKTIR

[3] = system: HsCen1 (full-length human centrin 1); experiment: ITC, peptide binding to full-length HsCen1
How it was run: (§1)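 Recombinant human centrin (full-length or C-terminal domain; Asp variants made by double-PCR mutagenesis) was expressed in E. coli BL21(DE3), heat-treated at 63 °C, then purified by ion-exchange, phenyl and gel-filtration chromatography. ITC at 30 °C: 10 μM centrin titrated with 100 μM N-acetylated, C-amidated peptide in 50 mM MOPS, 100 mM NaCl, pH 7.5, plus 1 mM CaCl₂ or 2 mM EDTA. Dilution heats subtracted; data fitted for n, Ka and ΔH.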

[4] = system: C-HsCen2-T138D; experiment: ITC, peptide binding to C-HsCen2 T138D; design: species or system human; conditions: presence of Ca2+; versus C-HsCen2 wild type
How it was run: as §1

[5] = system: C-HsCen2-S158D; experiment: ITC, peptide binding to C-HsCen2 S158D; design: species or system human; conditions: versus C-HsCen2 wild type
How it was run: as §1

[6] = system: C-HsCen2 T138D-S158D; experiment: ITC, peptide binding to C-HsCen2 T138D-S158D; design: species or system human; conditions: presence of Ca2+; versus C-HsCen2 wild type
How it was run: as §1

[7] = system: HsC1P (human centrin 1 phosphorylated by CK2 at T138); experiment: ITC, peptide binding to CK2-phosphorylated HsCen1; conditions: EDTA / absence of Ca2+; phosphorylated versus unphosphorylated centrin 1
[8] = molecular target: human centrin 1, full-length (human) (UniProt Q12798); experiment: ITC
[9] = molecular target: T1, C-terminal domain of human centrin 1 (M93-Y172) (human, UniProt Q12798 93-172); experiment: ITC
[10] = molecular target: T2, human centrin 1, full-length (human, UniProt Q12798 1-172); experiment: ITC
T2 sequence: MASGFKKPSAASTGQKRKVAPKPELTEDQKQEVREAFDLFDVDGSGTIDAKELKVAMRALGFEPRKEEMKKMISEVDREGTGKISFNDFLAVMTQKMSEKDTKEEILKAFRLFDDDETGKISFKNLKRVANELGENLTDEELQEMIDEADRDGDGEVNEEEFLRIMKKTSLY

[11] = molecular target: T3, human centrin 1 T138D, full-length (human, UniProt Q12798 1-172, T138D); experiment: ITC
T3 sequence: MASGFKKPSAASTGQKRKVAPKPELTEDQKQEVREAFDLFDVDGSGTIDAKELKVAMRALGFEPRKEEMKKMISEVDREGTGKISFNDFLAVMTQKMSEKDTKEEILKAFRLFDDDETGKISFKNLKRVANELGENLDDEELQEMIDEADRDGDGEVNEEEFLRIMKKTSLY

[12] = molecular target: T1, C-terminal domain of human centrin 1 …; experiment: ITC; remark: listed apart in the source
[13] = molecular target: T2, human centrin 1, full-length; experiment: ITC; remark: listed apart in the source
[14] = molecular target: T3, human centrin 1 T138D, full-length; experiment: ITC; remark: listed apart in the source
[15] = molecular target: T4, C-terminal domain of human centrin 2 T138D-S158D (human, UniProt P41208 93-172, T138D | S158D); experiment: ITC
T4 sequence (P41208 93-172 T138D/S158D): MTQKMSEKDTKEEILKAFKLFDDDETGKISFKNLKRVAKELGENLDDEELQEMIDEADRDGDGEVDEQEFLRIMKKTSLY

[16] = molecular target: T5, C-terminal domain of human centrin 2 (M93-Y172) (human, UniProt P41208 93-172); experiment: ITC
T5 sequence (P41208 93-172): as the sequence (P41208 93-172 T138D/S158D) above, with D46T, D66S counted along it

[17] = molecular target: T6, C-terminal domain of human centrin 2 T138D (human, UniProt P41208 93-172, T138D); experiment: ITC
T6 sequence (P41208 93-172 T138D): as the sequence (P41208 93-172 T138D/S158D) above, with D66S counted along it

[18] = molecular target: T7, C-terminal domain of human centrin 2 S158D (human, UniProt P41208 93-172, S158D); experiment: ITC
T7 sequence (P41208 93-172 S158D): as the sequence (P41208 93-172 T138D/S158D) above, with D46T counted along it

[19] = molecular target: T4, C-terminal domain of human centrin 2 …; experiment: ITC; remark: listed apart in the source
[20] = molecular target: T5, C-terminal domain of human centrin 2 …; experiment: ITC; remark: listed apart in the source
[21] = molecular target: T6, C-terminal domain of human centrin 2 …; experiment: ITC; remark: listed apart in the source
[22] = molecular target: T7, C-terminal domain of human centrin 2 …; experiment: ITC; remark: listed apart in the source
[23] = molecular target: C-terminal domain of human centrin 1 T138D (human); experiment: ITC
[24] = after 5 h, without Ca2+ (Fig. 1A, B)
[25] = after 3 h at 37 °C, EGTA, HPLC peak integration
[26] = after 3 h at 37 °C, presence of Ca2+

other: Ka [1]: weaker; reference 0.54 (0.3)
Molecule: human centrin 1 (HsCen1) C-terminal domain, 93-172 (from UniProt Q12798) C-HsCen1 T138E

reduction of phosphorylation by addition of Ca2+ [2]: 40%
reduction of phosphorylation by the mutation versus wild type ([2]; after 5 h): 30%
protein phosphorylated by CK2 [2, 24]: 50%
Molecule: C-HsCen1N131K: N131K variant of the C-terminal domain of human centrin 1

other: Ka [1]: weaker; reference 0.54 (0.3)
Molecule: human centrin 1 (HsCen1) C-terminal domain, 93-172 (from UniProt Q12798) C-HsCen1 T138D

factor of decrease of binding constant of HsCen1 compared with R18-Sfi1 ([3]; absence of Ca2+): 10
factor of increase of affinity by the T138D mutation [4]: 3
factor of reduction of affinity by the S158D mutation ([5]; absence of Ca2+): 4.7
factor of increase of affinity by the S158D mutation ([5]; presence of Ca2+): 5
factor of increase of affinity by the T138D-S158D double mutation [6]: 2
Molecule: 641-RADLHHQHSVLHRALQAWVT-660 [R17-Sfi1]

increase in phosphorylation by the mutation versus wild type ([2]; after 5 h): 12%
protein phosphorylated by CK2 [2, 24]: 60%
Molecule: C-HsCen2-K131N: K131N variant of the C-terminal domain of human centrin 2

reduction of phosphorylation by addition of Ca2+ [2]: 30%
protein phosphorylated by CK2 [2, 25]: 62%
protein phosphorylated by CK2 [2, 26]: 30%
protein phosphorylated by CK2 [2, 24]: 80%
protein phosphorylated by CK2 ([2]; after 10 h, presence of EGTA): 95%
protein phosphorylated by CK2 ([2]; after 48 h, presence of Ca2+): 80%
time after which 95% phosphorylation was achieved ([2]; presence of Ca2+): 48 h
Molecule: C-HsCen1: C-terminal domain (M93-Y172) of human centrin 1, recombinant; here as CK2 substrate

protein phosphorylated by CK2 [2, 25]: 45%
protein phosphorylated by CK2 [2, 26]: 15%
protein phosphorylated by CK2 [2, 24]: 48%
protein phosphorylated by CK2 ([2]; after 48 h, presence of Ca2+): 50%
Molecule: C-HsCen2: C-terminal domain (M93-Y172) of human centrin 2, recombinant; here as CK2 substrate

factor of reduction of the phosphorylation rate at T138 ([2]; C-HsCen2-S158D versus S158A variant, without Ca2+): 1.36
factor of reduction of the phosphorylation rate at T138 ([2]; C-HsCen2-S158D, presence of Ca2+): 2.1
Molecule: C-HsCen2-S158D: S158D phosphomimetic variant of the C-terminal domain of human centrin 2

equilibrium association constant Ka ([3]; presence of Ca2+, centrin 1, ITC, one-site binding model): 2.5 10^8 M^−1
factor of reduction of binding by phosphorylation at T138 [7]: 10
Molecule: 677-SQHNRQLLRGALRRWK-692 [R18-Sfi1]

Ka [8]: 170000 M⁻¹
dH [8]: -12.2 kcal/mol
Molecule: HsTrB, transducin β-derived peptide 325-340 (last WD repeat)

Ka [8]: 130000 M⁻¹
dH [8]: -10.6 kcal/mol
Molecule: HsTrBW332L, transducin β peptide 325-340 W332L

Ka [9]: 3.56e+06 M⁻¹
dH [9]: -29.8 kcal/mol
stoichiometry N [9]: 1.03
Ka [10]: 3.47e+06 M⁻¹
dH [10]: -34.7 kcal/mol
stoichiometry N [10]: 0.88
Ka [11]: 875000 M⁻¹
dH [11]: -36.4 kcal/mol
stoichiometry N [11]: 0.83
Ka [12]: 8.15e+07 M⁻¹
dH [12]: -22.5 kcal/mol
stoichiometry N [12]: 0.99
Ka [13]: 2.49e+08 M⁻¹
dH [13]: -35.5 kcal/mol
stoichiometry N [13]: 0.88
Ka [14]: 2.39e+08 M⁻¹
dH [14]: -36.7 kcal/mol
stoichiometry N [14]: 0.77
Molecule: Ac-SQHNRQLLRGALRRWK-NH2 [HsSfiR18, repeat 18 peptide of human Sfi1 (677-692)]

Ka [9]: 8.25e+06 M⁻¹
dH [9]: -28.1 kcal/mol
Ka [10]: 1.22e+07 M⁻¹
dH [10]: -28.4 kcal/mol
stoichiometry N [10]: 0.98
Ka [11]: 2.9e+06 M⁻¹
dH [11]: -30.2 kcal/mol
stoichiometry N [11]: 0.92
Ka [15]: 800000 M⁻¹
dH [15]: -26.8 kcal/mol
Ka [16]: 7.35e+06 M⁻¹
dH [16]: -29.3 kcal/mol
stoichiometry N [16]: 0.95
Ka [17]: 2.5e+06 M⁻¹
dH [17]: -32.7 kcal/mol
stoichiometry N [17]: 0.94
dH [18]: -23.8 kcal/mol
Ka [12]: 3.96e+07 M⁻¹
dH [12]: -23.3 kcal/mol
stoichiometry N [12]: 0.93
Ka [13]: 5.25e+07 M⁻¹
dH [13]: -28.4 kcal/mol
stoichiometry N [13]: 1.04
Ka [14]: 1.02e+08 M⁻¹
dH [14]: -28.5 kcal/mol
stoichiometry N [14]: 0.95
dH [19]: -23.9 kcal/mol
stoichiometry N [19]: 1.18
Ka [20]: 5.27e+07 M⁻¹
dH [20]: -23.4 kcal/mol
stoichiometry N [20]: 0.81
Ka [21]: 2.71e+07 M⁻¹
dH [21]: -24 kcal/mol
stoichiometry N [21]: 0.82
Ka [22]: 4.31e+07 M⁻¹
dH [22]: -23 kcal/mol
stoichiometry N [22]: 0.89
Molecule: Ac-NWKLLAKGLLIRERLKR-NH2 [P17-XPC, 17-residue peptide of human XPC]

Ka [9]: 690000 M⁻¹
dH [9]: -26.6 kcal/mol
stoichiometry N [9]: 0.825
dH [16]: -20.1 kcal/mol and -22 kcal/mol
stoichiometry N [16]: 0.91 and 1.09
Ka [12]: 1.49e+08 M⁻¹
dH [12]: -21.6 kcal/mol
stoichiometry N [12]: 0.8
Molecule: Ac-TVWAQLARHLVSHQHHLDAR-NH2 [HsSfi1R17inv, repeat 17 peptide of human Sfi1 in reversed sequence orientation]

dH [23]: -9.97 kcal/mol
Ka [14]: 180000 M⁻¹
dH [14]: -8.14 kcal/mol
stoichiometry N [14]: 0.75
Molecule: Ac-MAVATGSWDSFLKIWN-NH2 [HsTrB, transducin β-derived peptide 325-340 (last WD repeat)]

Ka [9]: 120000 M⁻¹
dH [9]: -43.1 kcal/mol
stoichiometry N [9]: 0.88
Ka [10]: 347000 M⁻¹
dH [10]: -19.2 kcal/mol
stoichiometry N [10]: 1.12
Ka [16]: 190000 M⁻¹
dH [16]: -31.3 kcal/mol
stoichiometry N [16]: 0.72
Ka [17]: 230000 M⁻¹
dH [17]: -9.76 kcal/mol
stoichiometry N [17]: 0.75
Ka [18]: 40000 M⁻¹
dH [18]: -38.5 kcal/mol
stoichiometry N [18]: 0.77
Ka [12]: 1.25e+08 M⁻¹
dH [12]: -18 kcal/mol
stoichiometry N [12]: 1.21
Ka [19]: 3.5e+07 M⁻¹
dH [19]: -22.4 kcal/mol
stoichiometry N [19]: 0.91
Ka [20]: 1.82e+07 M⁻¹
dH [20]: -20.2 kcal/mol
stoichiometry N [20]: 0.95
Ka [21]: 4.54e+07 M⁻¹
dH [21]: -24.3 kcal/mol
stoichiometry N [21]: 0.86
Ka [22]: 1.01e+08 M⁻¹
dH [22]: -25.9 kcal/mol
stoichiometry N [22]: 0.7
Molecule: Ac-RADLHHQHSVLHRALQAWVT-NH2 [HsSfiR17, repeat 17 peptide of human Sfi1 (641-660)]

— article PMC4050191 (FEBS Open Bio, 2014)
